Measured values from ChEMBL document CHEMBL4145631, “Riluzole-Triazole Hybrids as Novel Chemical Probes for Neuroprotection in Amyotrophic Lateral Sclerosis” (ACS Med Chem Lett, 2018).
Calls of active or inactive are those of the source. The rule behind the calls is not given here.

Columns and labels:
Cortical neurone [1] = test: Neuroprotective activity against kainate-induced cell death in mouse primary cortical neurons by caspase activation method; assay type: functional, cell-based
Cortical neurone [2] = test: Neuroprotective activity against kainate-induced cell damage in mouse primary cortical neurons assessed as reversal of kainate-induced reduction in calcium flux by fura-2-AM dye based fluorescence assay; assay type: functional
Outline: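 Mouse primary cortical neurons loaded with fura-2AM for 45 min, washed, then depolarized with 10 mM KCl to drive Ca2+ entry through voltage-gated calcium channels. Flux read on a plate-based system.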

Cortical neurone [3] = test: Neuroprotective activity against kainate-induced cell death in mouse primary cortical neurons by cell counting method; assay type: functional, cell-based
Cortical neurone [4] = test: Neuroprotective activity against kainate-induced cell damage in mouse primary cortical neurons assessed as reduction in kainate-induced neurofilament loss by measuring increase in MAPK level at 1 uM pretreated followed by kainate challenge measured after 18 hrs by fluorescence assay; assay type: functional, cell-based; details: in the assay text read “MAP2” for “MAPK”
Outline: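 Mouse primary cortical neurons cultured as previously described; dendritic processes stained with anti-MAP2 antibody. Cell-profile perimeter measured by image analysis, each condition normalized to kainate-only.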

Cortical neurone [5] = test: Neuroprotective activity against kainate-induced cell death in mouse primary cortical neurons by MTT assay; assay type: functional, cell-based
Mus musculus [6] = species on record: Mus musculus; test: Neuroprotective activity against kainate-induced cell death in mouse primary motor neurons by cell counting method; assay type: functional
Mus musculus [7] = species on record: Mus musculus; test: Neuroprotective activity against kainate-induced cell death in mouse primary motor neurons by caspase activation method; assay type: functional
Mus musculus [8] = species on record: Mus musculus; test: Neuroprotective activity against kainate-induced cell death in mouse primary motor neurons by MTT assay; assay type: functional

Row | Structure (SMILES) | Activity (Cortical neurone [1]) | Activity (Cortical neurone [2]) | Activity (Cortical neurone [3]) | Activity (Cortical neurone [4]) | Activity (Cortical neurone [5]) | Activity (Mus musculus [6]) | Activity (Mus musculus [7]) | Activity (Mus musculus [8])
1 | N=c1sc2cc(OC(F)(F)F)ccc2n1CCn1cc(Cc2ccccc2)nn1 | inactive | Active | inactive | inactive | inactive | inactive | inactive | inactive
2 | N=c1sc2cc(OC(F)(F)F)ccc2n1CCn1cc(-c2ccc([N+](=O)[O-])cc2)nn1 | inactive | Active | inactive | inactive | inactive | inactive | inactive | inactive
3 | N=c1sc2cc(OC(F)(F)F)ccc2n1CCn1cc(-c2cc(F)c(F)c(F)c2)nn1 | inactive | Active | inactive | inactive | inactive | inactive | inactive | inactive
4 | N=c1sc2cc(OC(F)(F)F)ccc2n1CCn1cc(CCc2ccccc2)nn1 | inactive | Active | inactive | inactive | inactive | inactive | inactive | inactive
5 | CCCc1ccc(-c2cn(CCn3c(=N)sc4cc(OC(F)(F)F)ccc43)nn2)cc1 | inactive | Active | inactive | inactive | inactive | inactive | inactive | inactive
6 | Cn1cncc1-c1cn(CCn2c(=N)sc3cc(OC(F)(F)F)ccc32)nn1 | inactive | Active | inactive | inactive | inactive | inactive | inactive | inactive
7 | N=c1sc2cc(OC(F)(F)F)ccc2n1CCn1cc(C2CCCCC2)nn1 | inactive | Active | inactive | inactive | inactive | inactive | inactive | inactive
8 | N=c1sc2cc(OC(F)(F)F)ccc2n1CCn1cc(-c2ccccc2F)nn1 | inactive | Active | inactive | inactive | inactive | inactive | inactive | inactive
9 | CCCCc1ccc(-c2cn(CCn3c(=N)sc4cc(OC(F)(F)F)ccc43)nn2)cc1 | inactive | Active | inactive | inactive | inactive | inactive | inactive | inactive
10 | N=c1sc2cc(OC(F)(F)F)ccc2n1CCn1cc(-c2ccc(Cl)cc2)nn1 | inactive | Active | inactive | inactive | inactive | inactive | inactive | inactive
11 | N=c1sc2cc(OC(F)(F)F)ccc2n1CCn1cc(-c2ccc(F)c(F)c2)nn1 | inactive | Active | inactive | inactive | inactive | inactive | inactive | inactive
12 | Cc1ccccc1-c1cn(CCn2c(=N)sc3cc(OC(F)(F)F)ccc32)nn1 | inactive | Active | inactive | inactive | inactive | inactive | inactive | inactive
